Source: ChEMBL document CHEMBL3853320, “Discovery of Imidazoquinolines as a Novel Class of Potent, Selective, and in Vivo Efficacious Cancer Osaka Thyroid (COT) Kinase Inhibitors” (J Med Chem, 2016)
In brackets after ≈: the same amount, converted by molar mass. Activity calls are given as the source filed them. No cut-off for these calls is given here.

Experiments:
[1] = biological target: T1, Mitogen-activated protein kinase kinase kinase 8 (Homo sapiens, UniProt P41279); test: Inhibition of human COT (66 to 395 residues) expressed in Sf21 cells using 5-Fluo-Ahx-AGAGSGQLIDSNleANSFVGTR-NH2 as substrate after 60 mins by caliper microfluidic mobility shift assay
T1 sequence (P41279 whole entry, the tested form may be a part): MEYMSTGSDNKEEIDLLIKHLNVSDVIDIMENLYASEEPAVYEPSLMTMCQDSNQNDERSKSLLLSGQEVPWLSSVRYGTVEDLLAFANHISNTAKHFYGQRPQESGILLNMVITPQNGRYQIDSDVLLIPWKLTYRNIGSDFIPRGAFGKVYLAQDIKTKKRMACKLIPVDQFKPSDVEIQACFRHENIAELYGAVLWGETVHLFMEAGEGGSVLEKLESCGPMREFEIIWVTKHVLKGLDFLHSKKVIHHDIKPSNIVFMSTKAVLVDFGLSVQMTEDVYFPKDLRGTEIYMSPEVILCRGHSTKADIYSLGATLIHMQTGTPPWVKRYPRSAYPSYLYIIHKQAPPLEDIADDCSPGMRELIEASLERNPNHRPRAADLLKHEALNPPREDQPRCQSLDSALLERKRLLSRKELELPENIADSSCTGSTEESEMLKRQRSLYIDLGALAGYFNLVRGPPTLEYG

[2] = Inhibition of MEK/ERK signaling pathway in TNFalpha-stimulated human A431 cells transfected with COT siRNA assessed as reduction in ERK1/2 phosphorylation incubated for 60 mins followed by stimulation with TNFalpha for 10 mins by Western blot analysis; assay type: cell-based; conditions: A-431
[3] = Inhibition of MEK/ERK signaling pathway in EGF-stimulated human A431 cells transfected with COT siRNA assessed as reduction in ERK1/2 phosphorylation incubated for 60 mins followed by stimulation with EGF for 10 mins by Western blot analysis; assay type: cell-based; conditions: A-431
[4] = biological target: T1, Mitogen-activated protein kinase kinase kinase 8; test: Inhibition of COT in LPS-stimulated human PBMC assessed as reduction in ERK1/2 phosphorylation incubated for 60 mins followed by LPS stimulation for 12 mins by flow cytometric analysis
How it was run: (§1)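 Primary human PBMCs were stimulated with LPS. Read-outs were pERK, TNFα release, or p65 phosphorylation, each reported as IC50.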

[5] = biological target: T1, Mitogen-activated protein kinase kinase kinase 8; test: Inhibition of COT in LPS-stimulated human PBMC assessed as reduction in TNFalpha release incubated for 1 hr followed by stimulation with LPS for 4 hrs by HTRF assay; how it was run: as §1
[6] = Inhibition of NFkappaB pathway in LPS-stimulated human PBMC assessed as reduction in p65 phosphorylation incubated for 60 mins followed by LPS stimulation for 12 mins by flow cytometric analysis analysis; how it was run: as §1
[7] = biological target: Receptor-type tyrosine-protein kinase FLT3 (Homo sapiens, UniProt P36888, D835Y); test: Inhibition of FLT3 (563 to 993 residues) D835Y mutant (unknown origin) after 60 mins in presence of ATP by caliper microfluidic mobility shift assay
[8] = biological target: MAP kinase-interacting serine/threonine-protein kinase 2 (Homo sapiens, UniProt Q9HBH9); test: Inhibition of MKNK2 (unknown origin) after 60 mins in presence of ATP by caliper microfluidic mobility shift assay
Chain of MAP kinase-interacting serine/threonine-protein kinase 2 (Q9HBH9 whole entry): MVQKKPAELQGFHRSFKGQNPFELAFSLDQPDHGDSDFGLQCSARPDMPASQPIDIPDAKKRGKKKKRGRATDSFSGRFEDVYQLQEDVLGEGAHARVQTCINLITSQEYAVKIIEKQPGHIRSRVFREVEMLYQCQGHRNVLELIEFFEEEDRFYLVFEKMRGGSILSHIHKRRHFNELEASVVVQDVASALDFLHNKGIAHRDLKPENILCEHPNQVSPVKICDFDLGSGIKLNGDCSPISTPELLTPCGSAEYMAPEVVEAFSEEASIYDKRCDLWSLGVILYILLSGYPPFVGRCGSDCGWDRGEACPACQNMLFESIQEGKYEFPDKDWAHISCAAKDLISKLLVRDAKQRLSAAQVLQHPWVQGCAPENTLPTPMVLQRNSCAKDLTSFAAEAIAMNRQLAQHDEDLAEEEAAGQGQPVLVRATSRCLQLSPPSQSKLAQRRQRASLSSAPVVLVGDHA

[9] = Octanol-water partition coefficient, log P of the compound by shake-flask method; assay type: physicochemical
[10] = biological target: T1, Mitogen-activated protein kinase kinase kinase 8; test: Inhibition of COT in LPS-stimulated human whole blood assessed as reduction in TNFalpha release incubated for 30 mins followed by stimulation with LPS for 3 hrs by HTRF assay; assay type: tissue-based
How it was run: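 Human whole blood was stimulated with LPS, and TNFα release was measured as IC50.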

[11] = Equilibrium solubility of the compound at pH 6.8 after 16 hrs by mass spectrometric analysis; assay type: physicochemical; conditions: buffer
[12] = Equilibrium solubility of the compound at pH 4 after 16 hrs by mass spectrometric analysis; assay type: physicochemical; conditions: buffer
[13] = Protein binding in human plasma at 5 uM after 4 hrs by rapid equilibrium dialysis method; assay type: ADME, cell-free; conditions: read-out: PPB (converted)
[14] = Clearance in wild type Sprague-Dawley rat plasma at 1 mg/kg, iv; assay type: ADME, organism-based
How it was run: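 Male wild-type Sprague–Dawley rats were given 1 mg/kg intravenously. Clearance was derived from plasma.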

[15] = Half life in wild type Sprague-Dawley rat liver microsomes at 5 uM preincubated for 3 mins followed by NADPH addition measured after 1 hr by HPLC/MS analysis; assay type: ADME
[16] = Metabolic stability in Sprague-Dawley rat liver microsomes assessed as parent compound remaining at 5 uM after 1 hr in presence of NADPH by HPLC/MS analysis; assay type: ADME; conditions: read-out: Stability
[17] = Metabolic stability in bile-duct cannulated Sprague-Dawley rat assessed as parent compound remaining in blood at 3 mg/kg, iv measured 1 hr post dose; assay type: ADME, organism-based; conditions: read-out: Stability
[18] = Metabolic stability in bile-duct cannulated Sprague-Dawley rat assessed as parent compound remaining in blood at 3 mg/kg, iv measured 4 hrs post dose; assay type: ADME, organism-based; conditions: read-out: Stability
How it was run: (§2)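 Bile-duct cannulated rats dosed in vivo. Parent and metabolites in each matrix were expressed as relative peak areas of the drug-related components detected, at the stated sampling time or collection period post dose.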

[19] = Metabolic stability in bile-duct cannulated Sprague-Dawley rat assessed as parent compound remaining in bile at 3 mg/kg, iv measured over 8 hrs post dose; assay type: ADME, organism-based; conditions: read-out: Stability
[20] = Metabolic stability in bile-duct cannulated Sprague-Dawley rat assessed as parent compound remaining in urine at 3 mg/kg, iv measured over 8 hrs post dose; assay type: ADME, organism-based; conditions: read-out: Stability; how it was run: as §2
[21] = Drug excretion in bile-duct cannulated Sprague-Dawley rat bile at 3 mg/kg, iv; assay type: ADME, organism-based; conditions: read-out: Drug excretion
[22] = Drug excretion in bile-duct cannulated Sprague-Dawley rat urine at 3 mg/kg, iv; assay type: ADME, organism-based; conditions: read-out: Drug excretion
[23] = Drug metabolism in Sprague-Dawley rat liver S9 fraction assessed as 1-(2-(1-morpholinopropan-2-ylamino)benzo[d]thiazol-6-yl)-8-(pyridin-4-yl)-1H-imidazo[4,5-c][1,7]naphthyridin-4(5H)-one metabolite formation in absence of NADPH after 5 to 120 mins by LC/MS/MS analysis; assay type: ADME
How it was run: (§3)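 Rat or human liver S9 fractions were incubated without NADPH cofactor. Loss of parent and formation of the 4-oxo metabolite M1 were monitored.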

[24] = Metabolic stability in bile-duct cannulated Sprague-Dawley rat assessed as parent compound remaining in feces at 3 mg/kg, iv measured over 8 hrs post dose; assay type: ADME, organism-based; conditions: read-out: Stability; how it was run: as §2
[25] = Drug excretion in bile-duct cannulated Sprague-Dawley rat kidney at 3 mg/kg, iv measured 8 hrs post dose; assay type: ADME, organism-based; conditions: in vivo
[26] = Drug excretion in bile-duct cannulated Sprague-Dawley rat liver at 3 mg/kg, iv measured 8 hrs post dose; assay type: ADME, organism-based; conditions: in vivo
[27] = Drug excretion in bile-duct cannulated Sprague-Dawley rat feces at 3 mg/kg, iv measured 8 hrs post dose; assay type: ADME, organism-based; conditions: read-out: Drug excretion
[28] = Drug metabolism in human liver S9 fraction assessed as 1-(2-(1-morpholinopropan-2-ylamino)benzo[d]thiazol-6-yl)-8-(pyridin-4-yl)-1H-imidazo[4,5-c][1,7]naphthyridin-4(5H)-one metabolite formation in absence of NADPH after 5 to 120 mins by LC/MS/MS analysis; assay type: ADME; how it was run: as §3
[29] = system: Canis familiaris; test: Antiinflammatory activity in MSU-induced beagle dog acute synovitis model assessed as prevention of inflammation-driven lameness at 0.2 mg/kg, po administered once a week 3 hrs post MSU injection measured after 6 hrs post last dose; assay type: functional, organism-based; conditions: Canis lupus familiaris
How it was run: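 Lameness was induced in dogs by uric acid injection into the joint. Treatment was vehicle, test article at 5 or 15 mg/kg, or meloxicam 0.2 mg/kg. Vertical peak force of the affected limb was measured on a force plate while trotting. The read-out was the time after treatment for that force to recover to 60% of the value measured before lameness.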

IC50 [1] [nM]	IC50 [4] [nM]	IC50 [5] [nM]	logP [9]	IC50 [10] [nM]	solubility thermodynamic at 16 h [11] [µM]	solubility thermodynamic at 16 h [12] [µM]	Compound	also measured
100	–	–	–	–	–	–	c1cc(-c2cc3c(cn2)ncc2ncn(-c4ccc5nc[nH]c5c4)c23)ccn1	–
200	–	–	–	–	–	–	Cc1cccc(-c2cc3c(cn2)ncc2ncn(-c4ccc5nc[nH]c5c4)c23)c1	–
> 10000	–	–	–	–	–	–	Clc1cc2c(cn1)ncc1ncn(-c3ccc4nc[nH]c4c3)c12	–
20	540	440	4.2	1780	< 4	6 (≈ 2.28 µg/mL)	c1cnc2ccc(-n3cnc4cnc5cnc(-c6ccsc6)cc5c43)cc2c1	IC50 [2]: 61 nM; IC50 [3]: > 10000 nM; IC50 [6]: > 25000 nM; IC50 [7]: < 340 nM; IC50 [8]: < 1400 nM; fraction unbound at 4 h, 5 µM [13]: < 0.01
160	–	–	–	–	–	–	c1nc2ccc(-n3cnc4cnc5cnc(-c6cnsc6)cc5c43)cc2[nH]1	–
4	30	30	3.2	80	135 (≈ 69.7 µg/mL)	> 1000	C[C@H](CN1CCOCC1)Nc1ccc2cc(-n3cnc4cnc5cnc(-c6ccncc6)cc5c43)ccc2n1	clearance [14]: 221 mL/min/kg
22	280	290	5.1	> 10000	13 (≈ 6.86 µg/mL)	261 (≈ 138 µg/mL)	CC(CN1CCOCC1)Nc1nc2ccc(-n3cnc4cnc5cnc(-c6cccs6)cc5c43)cc2s1 (stereo not given)	clearance [14]: 40 mL/min/kg; fraction unbound at 4 h, 5 µM [13]: < 0.01; half-life at 5 µM [15]: < 3 min; remaining at 1 h, 5 µM [16]: 66%; remaining at 1 h [17]: 86%; remaining at 4 h [18]: 68%; dose excreted at 8 h [19]: 4%; dose excreted at 8 h [20]: 1%; dose excreted [21]: 0.63%; dose excreted [22]: 0.63%
40	–	–	4	–	–	–	c1nc2ccc(-n3cnc4cnc5cnc(-c6ccsc6)cc5c43)cc2[nH]1	–
3500	–	–	–	–	–	–	c1nc2ccc(-n3cnc4cnc5cnc(N6CCCCC6)cc5c43)cc2[nH]1	–
9	80	70	3.3	600	60 (≈ 31.4 µg/mL)	> 1000	CC(CN1CCOCC1)Nc1nc2ccc(-n3cnc4cnc5cnc(-c6ccncc6)cc5c43)cc2s1 (stereo not given)	clearance [14]: 297 mL/min/kg; fraction unbound at 4 h, 5 µM [13]: 0.02; half-life at 5 µM [15]: < 3 min; Drug metabolism [23]: Metabolite_Detected; dose excreted at 8 h [24]: 37%; remaining at 1 h, 5 µM [16]: 16%; remaining at 1 h [17]: 49%; remaining at 4 h [18]: 20%; dose excreted at 8 h [19]: 0%; dose excreted at 8 h [20]: 2%; dose excreted [21]: 0.13%; dose excreted [22]: 0.04%; Drug excretion [25]: 0.002 %ID; Drug excretion [26]: 0.002 %ID; dose excreted at 8 h [27]: 0.33%; Drug metabolism [28]: Metabolite_Detected
–	–	–	–	–	–	–	Cc1cnc(NC(=O)C2=C(O)c3ccccc3S(=O)(=O)N2C)s1	Activity [29]: Active
150	–	–	–	–	–	–	c1nc2ccc(-n3cnc4cnc5cnc(-c6cn[nH]c6)cc5c43)cc2[nH]1	–
